The record followed here is ChEMBL document CHEMBL2040721, “Potent direct inhibitors of factor Xa based on the tetrahydroisoquinoline scaffold” (Eur J Med Chem, 2012).

Experiment [1] relates to Plasma. Kind of experiment: Anticoagulant activity in human plasma assessed as concentration required to double the prothrombin time incubated for 30 s prior to thromboplastin addition by fibrometry.
The test system of experiment [2] is Plasma. Kind of experiment: Anticoagulant activity in human plasma assessed as concentration required to double the activated […] time incubated for 4 mins prior to CaCl2-challenge by fibrometry. The experiment is classed as functional.
The target of the next experiment is Coagulation factor X (Homo sapiens, UniProt P00742). Kind of experiment: Inhibition of human factor 10a using chromogenic spectrozyme F10a as substrate after 10 mins by spectrophotometry. The gist of the method:
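Human plasma FXa pre-incubated 10 min at 37 °C with inhibitor (twelve concentrations, 0.015–500 μM in well) in pH 7.4 buffer, then Spectrozyme FXa added. Initial rate of A405 rise gives residual activity relative to no-inhibitor control. Duplicate or triplicate; logistic fit gives IC50, efficacy and Hill slope. Organic solvent held constant, <2.5% v/v.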

Each structure is given as a SMILES string.

Coagulation factor X, sequence (P00742 41-179 limits assumed): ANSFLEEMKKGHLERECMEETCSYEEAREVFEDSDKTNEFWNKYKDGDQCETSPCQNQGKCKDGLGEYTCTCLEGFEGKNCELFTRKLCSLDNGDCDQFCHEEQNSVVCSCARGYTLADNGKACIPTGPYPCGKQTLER
Coagulation factor X, sequence (P00742 235-488 limits assumed): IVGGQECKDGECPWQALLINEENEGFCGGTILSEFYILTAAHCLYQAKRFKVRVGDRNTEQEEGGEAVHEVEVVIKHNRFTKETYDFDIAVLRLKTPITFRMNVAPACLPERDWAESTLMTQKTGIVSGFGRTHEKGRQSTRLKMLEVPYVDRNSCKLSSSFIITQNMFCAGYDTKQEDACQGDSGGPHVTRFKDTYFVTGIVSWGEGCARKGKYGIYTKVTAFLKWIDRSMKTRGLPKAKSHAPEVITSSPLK

Consider `CN(C(=O)[C@@H]1Cc2ccccc2CN1C(=O)Cc1ccc(Cl)cc1Cl)c1ccc(N2CCCCC2=O)cc1`, for which the 2PT in the experiment with Plasma [1] was 219 µM. In the experiment with Plasma [2], the 2aPTT came out at 260 µM. The compound further registered an IC50 on Coagulation factor X of 1.3 µM.

As to `CN(C(=O)[C@H](Cc1ccccc1)NC(=O)Cc1ccc(Cl)cc1)c1ccc(N2CCCCC2=O)cc1`, the IC50 against Coagulation factor X was 54 µM.

`CN(C(=O)[C@@H]1Cc2ccccc2CN1S(=O)(=O)Cc1ccc(Cl)cc1)c1ccc(N2CCCCC2=O)cc1` displayed a half-inhibitory concentration (IC50) against Coagulation factor X of 151 µM.

`O=C(Nc1ccc(N2CCCCC2=O)cc1)[C@@H]1Cc2ccccc2CN1C(=O)c1ccc(C(F)(F)F)cc1` yielded an IC50 on Coagulation factor X of 13.3 µM.

As to `O=C(Nc1ccc(N2CCOCC2=O)cc1)[C@@H]1Cc2ccccc2CN1C(=O)OCc1ccccc1`, the 2PT with Plasma [1] was determined as 1387 µM. Further, half-maximal inhibition against Coagulation factor X (IC50) required 6 µM.

On Coagulation factor X, `CN(C(=O)[C@@H]1CCCCN1C(=O)c1ccc(Cl)s1)c1ccc(N2CCCCC2=O)cc1` had an IC50 of 358 µM.

As to `CCN(C(=O)[C@@H]1Cc2ccccc2CN1C(=O)OCc1ccccc1)c1ccc(N2CCOCC2=O)cc1`, the IC50 against Coagulation factor X came to 19 µM.

`CN(C(=O)[C@@H]1Cc2ccccc2CN1C(=O)Cc1ccc(C(F)(F)F)cc1)c1ccc(N2CCCCC2=O)cc1` yielded an IC50 on Coagulation factor X of 335 µM.

The compound `CN(C(=O)[C@@H]1Cc2ccccc2CN1C(=O)c1ccc(Cl)s1)c1ccc(N2CCCCC2=O)cc1` yielded an IC50 against Coagulation factor X of 56 µM.

As to `Cc1ccc(C(=O)N2Cc3ccccc3C[C@H]2C(=O)N(C)c2ccc(N3CCCCC3=O)cc2)cc1`, at Coagulation factor X, the IC50 amounted to 209 µM.

The compound `COc1ccc(CCC(=O)N2Cc3ccccc3C[C@H]2C(=O)N(C)c2ccc(N3CCOCC3=O)cc2)cc1` came in with an IC50 against Coagulation factor X of 190 µM.

Turning to `CN(C(=O)[C@H]1CCCN(C(=O)Cc2ccc(Cl)cc2)C1)c1ccc(N2CCCCC2=O)cc1`, the IC50 against Coagulation factor X was 371 µM.

Take `CN(C(=O)[C@H]1Cc2ccccc2CN1C(=O)Cc1ccc(C(F)(F)F)cc1)c1ccc(N2CCCCC2=O)cc1`: at Coagulation factor X, the IC50 was found to be 311 µM.

For `CN(C(=O)[C@H]1CCCCN1C(=O)c1ccc(Cl)s1)c1ccc(N2CCCCC2=O)cc1`, 99 µM corresponded to half-maximal inhibition against Coagulation factor X (IC50).

`Cc1c(C(=O)N2Cc3ccccc3C[C@H]2C(=O)Nc2ccc(N3CCOCC3=O)cc2)sc2ccc(Cl)cc12`: the 2PT in the experiment on Plasma [1] stood at 2160 µM. The same compound returned an IC50 on Coagulation factor X of 5.4 µM.

For the compound `CN(C(=O)[C@H]1Cc2ccccc2CN1C(=O)Cc1ccc(Cl)cc1)c1ccc(N2CCCCC2=O)cc1`, on Coagulation factor X, 0.9 µM corresponded to half-maximal inhibition (IC50).

At Coagulation factor X, `O=C(Nc1ccc(N2CCCCC2=O)cc1)[C@@H]1Cc2ccccc2CN1C(=O)OCc1ccccc1` displayed an IC50 of 9.9 µM.

With `CN(C(=O)[C@@H]1Cc2ccccc2CN1C(=O)c1cccs1)c1ccc(N2CCCCC2=O)cc1`, 42 µM corresponded to half-maximal inhibition against Coagulation factor X (IC50).

Consider `O=C(Nc1ccc(N2CCOCC2=O)cc1)[C@@H]1Cc2ccccc2CN1C(=O)c1ccc(CCl)cc1`, for which the 2PT in the experiment with Plasma [1] is 645 µM. Also, the 2aPTT in the experiment on Plasma [2] is 614 µM. This compound also gave an IC50 against Coagulation factor X of 2.9 µM.

On Coagulation factor X, `CN(C(=O)[C@@H]1Cc2ccccc2CN1C(=O)Cc1ccc(Cl)c(Cl)c1)c1ccc(N2CCCCC2=O)cc1` returned an IC50 of 18 µM.

Compound `O=C(Nc1ccc(N2CCOCC2=O)cc1)[C@H]1CCCCN1C(=O)Cc1ccc(Cl)cc1` yielded a 50% inhibitory concentration (IC50) on Coagulation factor X of 23 µM.

Turning to `O=C(Nc1ccc(N2CCCCC2)cc1)[C@@H]1Cc2ccccc2CN1C(=O)OCc1ccccc1`, the IC50 on Coagulation factor X was more than 500 µM.

Compound `COc1ccc(C(=O)N2Cc3ccccc3C[C@H]2C(=O)N(C)c2ccc(N3CCCCC3=O)cc2)cc1` yielded an IC50 against Coagulation factor X of 19 µM.

As for `CN(C(=O)[C@@H]1CCCN(C(=O)c2ccc(Cl)s2)C1)c1ccc(N2CCCCC2=O)cc1`, on Coagulation factor X, the half-inhibitory concentration (IC50) was 69 µM.

Take `CN(C(=O)[C@@H]1Cc2ccccc2CN1C(=O)CCc1ncc(-c2ccc(Cl)cc2)o1)c1ccc(N2CCCCC2=O)cc1`: the midpoint of inhibition on Coagulation factor X, the IC50, lay at 103 µM.

Consider `COc1cc2c(cc1OC)CN(C(=O)Cc1ccc(Cl)cc1)[C@H](C(=O)N(C)c1ccc(N3CCCCC3=O)cc1)C2`, for which the IC50 against Coagulation factor X was determined as 7.8 µM.

`O=C(Nc1ccc(Cl)cc1)[C@@H]1Cc2ccccc2CN1C(=O)OCc1ccccc1` had an IC50 on Coagulation factor X of more than 500 µM.

Turning to `CN(C(=O)[C@@H]1Cc2ccccc2CN1C(=O)Cc1ccc([N+](=O)[O-])cc1)c1ccc(N2CCCCC2=O)cc1`, on Coagulation factor X, the 50% inhibitory concentration (IC50) was determined as 85 µM.

On Coagulation factor X, `O=C(Nc1ccc(N2CCN(C(=O)c3cccs3)CC2)cc1)[C@@H]1Cc2ccccc2CN1C(=O)OCc1ccccc1` returned a half-maximal inhibitory concentration (IC50) of more than 500 µM.

As for `O=C(Nc1ccc(N2CCOCC2=O)cc1)[C@@H]1CC=CCN1C(=O)Cc1ccc(Cl)cc1`, the 2PT with Plasma [1] stood at 952 µM. Also, the 2aPTT with Plasma [2] amounted to 810 µM. Moreover, the IC50 against Coagulation factor X was 9 µM.

Compound `CC(=O)N1CCN(c2ccc(NC(=O)[C@@H]3Cc4ccccc4CN3C(=O)OCc3ccccc3)cc2)CC1` registered an IC50 on Coagulation factor X of more than 500 µM.

`CN(C(=O)[C@@H]1Cc2ccccc2CN1C(=O)OCc1ccccc1)c1ccc(N2CCCCC2=O)cc1`: the IC50 on Coagulation factor X stood at 16.4 µM.

In the case of `CCN(C(=O)[C@@H]1Cc2ccccc2CN1C(=O)OCc1ccccc1)c1ccc(N2CCCCC2=O)cc1`, at Coagulation factor X, the IC50 worked out at 20 µM.

On Coagulation factor X, `CCN(C(=O)[C@@H]1Cc2ccccc2CN1C(=O)Cc1ccc(Cl)cc1)c1ccc(N2CCOCC2=O)cc1` registered an IC50 of 1.6 µM.

`CN(C(=O)[C@@H]1Cc2ccccc2CN1C(=O)OC(C)(C)C)c1ccc(N2CCCCC2=O)cc1`: half-maximal inhibition on Coagulation factor X (IC50) required 221 µM.

`COc1ccc(CC(=O)N2Cc3ccccc3C[C@H]2C(=O)N(C)c2ccc(N3CCCCC3=O)cc2)cc1OC`: the midpoint of inhibition against Coagulation factor X, the IC50, lay at 246 µM.

`CN(C(=O)[C@@H]1Cc2ccccc2CN1C(=O)c1ccc(Cl)s1)c1ccc(N2CCOCC2=O)cc1`: on Coagulation factor X, it took 36 µM to reach half-maximal inhibition (IC50).

`COc1ccc(CC(=O)N2Cc3ccccc3C[C@H]2C(=O)N(C)c2ccc(N3CCCCC3=O)cc2)cc1` had an IC50 at Coagulation factor X of 34 µM.

For `O=C(Nc1ccc(N2CCOCC2=O)cc1)[C@@H]1[C@@H]2CC[C@H](C2)N1C(=O)Cc1ccc(Cl)cc1`, in the experiment with Plasma [1], the 2PT worked out at 2347 µM. Also, the IC50 on Coagulation factor X was 10 µM.

As to `COc1ccc(CCC(=O)N2Cc3ccccc3C[C@H]2C(=O)N(C)c2ccc(N3CCOCC3=O)cc2)c(OC)c1`, the IC50 on Coagulation factor X is more than 500 µM.

`Cc1ccc(CC(=O)N2Cc3ccccc3C[C@H]2C(=O)N(C)c2ccc(N3CCCCC3=O)cc2)cc1` returned an IC50 against Coagulation factor X of 14 µM.

`CN(C(=O)[C@@H]1Cc2ccccc2CN1C(=O)Cc1ccc(Cl)cc1)c1ccc(N2CCOCC2=O)cc1` yielded an IC50 at Coagulation factor X of 1.1 µM.

Take `CN(C(=O)[C@@H]1Cc2ccccc2CN1C(=O)OCc1ccccc1)c1ccc(N2CCOCC2=O)cc1`: the concentration for half-maximal inhibition (IC50) at Coagulation factor X is 12.8 µM.

The compound `CN(C(=O)[C@@H]1Cc2ccccc2CN1C(=O)c1cc(-c2ccc(Br)cc2)cs1)c1ccc(N2CCOCC2=O)cc1` yielded a 50% inhibitory concentration (IC50) against Coagulation factor X of more than 500 µM.

`CC(C)N(C(=O)[C@@H]1Cc2ccccc2CN1C(=O)OCc1ccccc1)c1ccc(N2CCCCC2=O)cc1` returned a half-inhibitory concentration (IC50) against Coagulation factor X of 19 µM.

As for `CN(C(=O)[C@@H]1Cc2ccccc2CN1C(=O)c1ccc(Cl)cc1)c1ccc(N2CCCCC2=O)cc1`, the IC50 on Coagulation factor X turned out to be 197 µM.

Regarding `CN(C(=O)[C@@H]1Cc2ccccc2CN1C(=O)Cc1ccc(Cl)cc1)c1ccc(N2CCCCC2=O)cc1`, the 2PT in the experiment on Plasma [1] was determined as 71 µM. Moreover, the 2aPTT in the experiment with Plasma [2] worked out at 80 µM. At Coagulation factor X, this compound had an IC50 of 1.3 µM.
